“Also recorded” adds a separate entry of the source.

Test [1] deals with T1, AbDapE (Acinetobacter baumannii, UniProt A3M8H2). In words: DapE ninhydrin enzyme inhibition assay, AbDapE. The note with it: for Inhibition of AbDapE (in words): tested at 100 μM. Type of test: biochemical. In short, it runs like this: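 Purified His-tag-cleaved AbDapE at 8 nM final in 50 mM HEPES pH 7.5, 30 °C. Test compound (DMSO, 5% final) is preincubated with enzyme for 10 min before 2 mM N6-methyl-L,L-SDAP. After 10 min, heat to 100 °C for 1 min, chill, add 2% ninhydrin, 80 °C for 15 min, then read A570.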

Test [2] concerns the target T2, HiDapE (Haemophilus influenzae, UniProt P44514).
T2 sequence (P44514 1-377): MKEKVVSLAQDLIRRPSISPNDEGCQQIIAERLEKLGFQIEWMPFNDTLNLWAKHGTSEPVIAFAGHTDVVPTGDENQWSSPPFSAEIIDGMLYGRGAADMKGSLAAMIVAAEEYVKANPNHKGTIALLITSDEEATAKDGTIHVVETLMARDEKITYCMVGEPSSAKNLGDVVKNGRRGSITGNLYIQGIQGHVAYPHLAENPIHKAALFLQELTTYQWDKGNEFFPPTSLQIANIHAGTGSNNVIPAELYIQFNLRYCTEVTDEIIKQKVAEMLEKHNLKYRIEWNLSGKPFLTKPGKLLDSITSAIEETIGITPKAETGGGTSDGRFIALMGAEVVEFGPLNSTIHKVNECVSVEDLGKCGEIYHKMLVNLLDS
Kind of test: Thermal shift assay, HiDapE. Type of test: binding. The note with it: for Tm1 HiDapE / Tm2 HiDapE: 200 nM HiDapE + 10× dye.

Test [3] concerns the target T1, AbDapE. Kind of test: Thermal shift assay, AbDapE native. Type of test: binding. The note with it: for Tm1 AbDapE / Tm2 AbDapE: 16 μM AbDapE + 10× dye. In short, it runs like this: (§1)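 SYPRO Orange thermal melt at 10× dye in 50 mM HEPES pH 7.5, 10 µL triplicates. Protein is 16 µM for native AbDapE and 6 µM for SeMet AbDapE, with DMSO kept below 5%. Tm comes from the negative first derivative of the melting curves, further differentiated to the third derivative. Ki is calculated from Tm plotted against log[test compound] using a derived van't Hoff equation.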

Test [4] concerns the target AbDapE-SeMet (Acinetobacter baumannii, UniProt A3M8H2). Kind of test: Thermal shift assay, AbDapE-SeMet. Type of test: binding. The note with it: 6 μM AbDapE-SeMet + 10× dye. The method, boiled down:
as §1

Test [5] concerns DapE. The note with it: DapE from E. faecium and E. coli studied; cited from earlier work.

Chain of AbDapE-SeMet (A3M8H2 whole entry): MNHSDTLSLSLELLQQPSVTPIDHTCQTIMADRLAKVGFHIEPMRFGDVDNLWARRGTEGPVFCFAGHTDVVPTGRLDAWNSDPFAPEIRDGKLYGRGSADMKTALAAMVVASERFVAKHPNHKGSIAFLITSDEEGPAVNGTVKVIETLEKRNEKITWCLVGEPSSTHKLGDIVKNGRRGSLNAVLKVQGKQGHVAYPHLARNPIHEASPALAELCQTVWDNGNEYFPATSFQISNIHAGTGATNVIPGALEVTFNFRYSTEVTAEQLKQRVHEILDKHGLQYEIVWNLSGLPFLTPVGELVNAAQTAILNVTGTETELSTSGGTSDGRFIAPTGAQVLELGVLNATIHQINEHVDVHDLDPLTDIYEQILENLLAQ
T1 sequence (A3M8H2 whole entry): as above

`CC(=O)N1CCc2cc(Cl)c(S(=O)(=O)NCCC(C)C)cc21` [1-acetyl-5-chloro-N-isopentylindoline-6-sulfonamide]: the “Inhibition of AbDapE (in words)” value in test [1] is listed as “did not inhibit AbDapE significantly”; in test [1] (listed as indoline sulfonamide), “not significantly inhibited; also recorded: did not measurably inhibit”.

For `C[C@H](CS)C(=O)N1CCC[C@H]1C(=O)O` [Captopril], 1200 nM corresponded to half-maximal inhibition in test [1] (AbDapE IC50, ninhydrin assay, 8 nM enzyme, 2 mM N^6-methyl-L,L-SDAP) (IC50). Also, the “Mode of inhibition of AbDapE” value in test [1] (kinetic assays, modified ninhydrin assay) is listed as “competitive inhibitors”. The “Tm1 HiDapE” value is 51.5 ± 0.1 °C in test [2] (0.005 μM captopril); 50.2 ± 0.6 °C in test [2] (0.05 μM captopril); 50.0 ± 0.8 °C in test [2] (0.1 μM captopril); 50.5 ± 0.1 °C in test [2] (0.5 μM captopril); 50.3 ± 0.5 °C in test [2] (0.8 μM captopril); 51.2 ± 0.2 °C in test [2] (1 μM captopril). The “Tm1 HiDapE” value was 52.2 ± 0.1 °C in test [2] (3 μM captopril), 53.2 ± 0.2 °C in test [2] (5 μM captopril) and 52.9 ± 0.6 °C in test [2] (10 μM captopril). For the same molecule, the “Tm2 HiDapE” value in test [2] (0.005 μM captopril) came out at 78.2 ± 0.1 °C; in test [2] (0.05 μM captopril), 78.6 ± 0.1 °C; in test [2] (0.1 μM captopril), 78.1 ± 0.1 °C; in test [2] (0.5 μM captopril) it was 78.3 ± 0.1 °C; in test [2] (0.8 μM captopril) it was 77.9 ± 0.1 °C; in test [2] (1 μM captopril) it was 77.8 ± 0.1 °C. Further, the “Tm2 HiDapE” value in test [2] (3 μM captopril) amounted to 78.0 ± 0.1 °C; in test [2] (5 μM captopril), 77.8 ± 0.1 °C; in test [2] (10 μM captopril), 77.9 ± 0.1 °C. In addition, the “Effect on stability (Tm) of HiDapE, in words” value in test [2] (thermal shift assays) is “stabilize HiDapE”. Also, the “Tm1 AbDapE” value in test [3] (0.005 μM captopril) is 41.9 ± 0.1 °C; in test [3] (0.05 μM captopril), 41.9 ± 0.2 °C; in test [3] (0.1 μM captopril), 41.9 ± 0.1 °C; in test [3] (0.5 μM captopril) it was 41.9 ± 0.2 °C; in test [3] (0.8 μM captopril) it was 41.9 ± 0.1 °C; in test [3] (1 μM captopril), 41.7 ± 0.1 °C. Also, the “Tm1 AbDapE” value in test [3] (3 μM captopril) stood at 41.7 ± 0.2 °C; in test [3] (5 μM captopril), 41.4 ± 0.1 °C; in test [3] (10 μM captopril), 41.1 ± 0.1 °C; in test [3] (15 μM captopril) it was 42.0 ± 0.1 °C. Also, the “Tm2 AbDapE” value in test [3] (0.005 μM captopril) was found to be 62.9 ± 0.1 °C; in test [3] (0.05 μM captopril), 63.3 ± 0.7 °C; in test [3] (0.1 μM captopril) it was 62.6 ± 0.3 °C; in test [3] (0.5 μM captopril), 63.1 ± 0.4 °C; in test [3] (0.8 μM captopril), 62.3 ± 0.1 °C; in test [3] (1 μM captopril), 63.4 ± 1.0 °C. Besides, the “Tm2 AbDapE” value worked out at 65.1 ± 0.3 °C in test [3] (3 μM captopril), 64.1 ± 0.2 °C in test [3] (5 μM captopril), 66.6 ± 0.2 °C in test [3] (10 μM captopril) and 65.5 ± 0.4 °C in test [3] (15 μM captopril). In test [3] (thermal shift assays), the “Effect on stability of AbDapE, in words” value is given as “increases the stability”. For the same molecule, the “Tm AbDapE-SeMet” value in test [4] (0.005 μM captopril) was determined as 65.3 ± 0.2 °C; in test [4] (0.05 μM captopril) it was 65.5 ± 0.1 °C; in test [4] (0.1 μM captopril), 65.3 ± 0.2 °C; in test [4] (0.5 μM captopril) it was 65.1 ± 0.1 °C; in test [4] (0.8 μM captopril), 66.1 ± 0.1 °C; in test [4] (1 μM captopril) it was 65.7 ± 0.1 °C. For the same molecule, the figures for the “Tm AbDapE-SeMet” value in test [4] (3 μM captopril), in test [4] (5 μM captopril) and in test [4] (10 μM captopril) were 66.4 ± 0.3 °C, 67.2 ± 0.2 °C and 68.5 ± 0.1 °C, respectively.

Take `CCN(CC)C(=S)SSC(=S)N(CC)CC` [disulfiram]: the “Effect on Tm values of DapE, in words” value in test [5] is recorded as “lowering of the Tm values”.

On to `Cc1ccccc1C(OCCN(C)C)c1ccccc1` (stereo not shown) [orphenadrine], for which the “Effect on Tm values of DapE, in words” value in test [5] is on record as “lowering of the Tm values”.

Source of the values: article PMC10809365 (ACS Omega, 2024).
